One series relates to Aspergillus oryzae. Put plainly: Antifungal activity against Aspergillus oryzae NCIM 643 after 48 hrs by agar well diffusion assay. The format is functional. The settings on record: NCIM 643, 48 h. In outline:
(§1)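 Fungal spore suspensions in sterile distilled water set to final 10⁶ CFU/mL; 0.1 mL spread on Potato-Dextrose-Agar. NCCLS agar well diffusion with NCIM standard strains: 6 mm wells given 0.1 mL compound diluted in 1% DMSO, final 16 to 512 µg/mL. Triplicate plates held 48 h at 28 0.2 °C. MIC is lowest concentration fully inhibiting growth.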
(In general: In agar diffusion tests the substance spreads into inoculated agar from a disc or well.)

For a further series, the system named is Pseudomonas aeruginosa. Briefly: Antibacterial activity against Pseudomonas aeruginosa NCIM 2036 after 24 hrs by agar well diffusion assay. The format is functional. To be noted: NCIM 2036, 24 h. The essentials:
(§2)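 Agar well diffusion per NCCLS; NCIM standard strains. Nutrient agar seeded with 0.1 mL bacterial suspension in sterile 0.85% saline at 10⁵ CFU/mL. Plates in triplicate, 37 0.5 °C, 24 h. MIC taken as lowest concentration giving complete growth inhibition.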

The test system of the next series is Staphylococcus aureus. Put plainly: Antibacterial activity against Staphylococcus aureus NCIM 2079 after 24 hrs by agar well diffusion assay. The series is classed as functional. The settings on record: NCIM 2079, 24 h. The essentials:
as §2

The next series deals with Bacillus subtilis. Put plainly: Antibacterial activity against Bacillus subtilis NCIM 2063 after 24 hrs by agar well diffusion assay. The settings on record: NCIM 2063, 24 h. The series is classed as functional. The essentials: as §2
In the next series the test system is Proteus vulgaris. Put plainly: Antibacterial activity against Proteus vulgaris NCIM 2813 after 24 hrs by agar well diffusion assay. The format is functional. The settings on record: NCIM 2813, 24 h. In outline: as §2
The next series relates to Klebsiella pneumoniae. Briefly: Antibacterial activity against Klebsiella pneumoniae NCIM 5082 after 24 hrs by agar well diffusion assay. The series is classed as functional. The settings on record: NCIM 5082, 24 h. The essentials: as §2
A further series has as its system Micrococcus luteus. Put plainly: Antibacterial activity against Micrococcus luteus NCIM 2155 after 24 hrs by agar well diffusion assay. To be noted: NCIM 2155, 24 h. The format is functional. The essentials: as §2
In another series the test system is Aspergillus niger. Put plainly: Antifungal activity against Aspergillus niger NCIM 548 after 48 hrs by agar well diffusion assay. The series is classed as functional. The settings on record: NCIM 548, 48 h. In outline: as §1
In another series the test system is Candida albicans. Briefly: Antifungal activity against Candida albicans NCIM 3102 after 48 hrs by agar well diffusion assay. The series is classed as functional. The settings on record: NCIM 3102, 48 h. In outline: as §1
The next series has as its system Penicillium chrysogenum. Briefly: Antifungal activity against Penicillium chrysogenum NCIM 738 after 48 hrs by agar well diffusion assay. To be noted: NCIM 738, 48 h. The series is classed as functional. The essentials:
as §1

Series [1] is described as follows: Toxicity against Brine shrimp nauplii after 24 hrs. The series is classed as organism-based. The settings on record: artemia salina, in vivo; read-out: ED50. In outline: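 Artemia salina nauplii hatched 38 h in sterile brine (sea salt 38 g/L, pH 8.5) under aeration; 10 nauplii per vial exposed to graded compound concentrations in 5 mL final volume, 37 °C, 24 h under incandescent light. Survivors counted; percent lethality versus vehicle-treated controls; ED50 from probit analysis; podophyllotoxin positive control.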

Another series has as its system Bacillus pumilus. Briefly: Antibacterial activity against Bacillus pumilus NCIM 2327 after 24 hrs by agar well diffusion assay. To be noted: NCIM 2327, 24 h.
For the next series, the system named is Escherichia coli. Briefly: Antibacterial activity against Escherichia coli NCIM 2065 after 24 hrs by agar well diffusion assay. The series is classed as functional. To be noted: NCIM 2065, 24 h. In outline:
as §2

In brackets after ≈: the same amount, converted by molar mass.

As usually defined, the MIC is the smallest concentration in the dilution series that meets the test's criterion for growth inhibition. For `Cc1ccc(S(=O)(=O)NC(=O)Nc2ccccc2C(=O)/C=C/c2cccc([N+](=O)[O-])c2)cc1`, the minimum inhibitory concentration (MIC) in the series with Aspergillus oryzae, in the series with Pseudomonas aeruginosa, in the series on Staphylococcus aureus, against Bacillus subtilis, against Proteus vulgaris and with Klebsiella pneumoniae was 256 µg/mL (≈ 550 µM) each time. The minimal inhibitory concentration (MIC) in the series with Micrococcus luteus, with Aspergillus niger, with Candida albicans, against Penicillium chrysogenum, against Bacillus pumilus and in the series with Escherichia coli was 256 µg/mL (≈ 550 µM) in each case. The LC50 at 24 h in series [1] is 44.5 µg/mL (≈ 95.5 µM).
For `Cc1ccc(S(=O)(=O)NC(=O)Nc2ccccc2C(=O)/C=C/c2cc(O)ccc2[N+](=O)[O-])cc1`, the MIC is 64 µg/mL (≈ 133 µM) with Aspergillus oryzae; 16 µg/mL (≈ 33.2 µM) in the series on Pseudomonas aeruginosa; 16 µg/mL (≈ 33.2 µM) in the series with Staphylococcus aureus; 16 µg/mL (≈ 33.2 µM) against Bacillus subtilis; 64 µg/mL (≈ 133 µM) against Proteus vulgaris; 64 µg/mL (≈ 133 µM) against Klebsiella pneumoniae. For the same molecule, the MIC came out at 64 µg/mL (≈ 133 µM) against Micrococcus luteus; 64 µg/mL (≈ 133 µM) in the series with Aspergillus niger; 32 µg/mL (≈ 66.5 µM) in the series with Candida albicans; 64 µg/mL (≈ 133 µM) with Penicillium chrysogenum; 16 µg/mL (≈ 33.2 µM) in the series with Bacillus pumilus; 16 µg/mL (≈ 33.2 µM) against Escherichia coli. The LC50 at 24 h in [1] was 18.3 µg/mL (≈ 38 µM).
As for `Cc1ccc(S(=O)(=O)NC(=O)Nc2ccccc2C(=O)/C=C/c2cccc(F)c2)cc1`, the MIC with Aspergillus oryzae is 64 µg/mL (≈ 146 µM); in the series on Pseudomonas aeruginosa it was 16 µg/mL (≈ 36.5 µM); against Staphylococcus aureus, 16 µg/mL (≈ 36.5 µM); with Bacillus subtilis it was 16 µg/mL (≈ 36.5 µM); with Proteus vulgaris, 64 µg/mL (≈ 146 µM); against Klebsiella pneumoniae it was 64 µg/mL (≈ 146 µM). In addition, the MIC is 64 µg/mL (≈ 146 µM) with Micrococcus luteus; 64 µg/mL (≈ 146 µM) with Aspergillus niger; 64 µg/mL (≈ 146 µM) against Candida albicans; 64 µg/mL (≈ 146 µM) in the series with Penicillium chrysogenum; 16 µg/mL (≈ 36.5 µM) in the series on Bacillus pumilus; 16 µg/mL (≈ 36.5 µM) against Escherichia coli. Besides, the LC50 at 24 h in [1] was found to be 4.13 µg/mL (≈ 9.42 µM).
In the case of `Cc1ccc(S(=O)(=O)NC(=O)Nc2ccccc2C(=O)/C=C/c2ccc(F)cc2)cc1`, the minimum inhibitory concentration (MIC) against Aspergillus oryzae stood at 64 µg/mL (≈ 146 µM); in the series with Pseudomonas aeruginosa, 32 µg/mL (≈ 73 µM); in the series with Staphylococcus aureus, 32 µg/mL (≈ 73 µM); in the series on Bacillus subtilis, 16 µg/mL (≈ 36.5 µM); with Proteus vulgaris, 16 µg/mL (≈ 36.5 µM); against Klebsiella pneumoniae, 16 µg/mL (≈ 36.5 µM). Also, the MIC amounted to 64 µg/mL (≈ 146 µM) with Micrococcus luteus; 64 µg/mL (≈ 146 µM) against Aspergillus niger; 64 µg/mL (≈ 146 µM) against Candida albicans; 64 µg/mL (≈ 146 µM) in the series on Penicillium chrysogenum; 32 µg/mL (≈ 73 µM) with Bacillus pumilus; 32 µg/mL (≈ 73 µM) against Escherichia coli. In addition, the LC50 at 24 h in [1] was 3.96 µg/mL (≈ 9.03 µM).
On to `Cc1ccc(S(=O)(=O)NC(=O)Nc2ccccc2C(=O)/C=C/c2ccccc2Cl)cc1`, for which the minimum inhibitory concentration (MIC) in the series with Aspergillus oryzae was found to be 128 µg/mL (≈ 281 µM); with Pseudomonas aeruginosa, 64 µg/mL (≈ 141 µM); in the series on Staphylococcus aureus, 64 µg/mL (≈ 141 µM); against Bacillus subtilis, 64 µg/mL (≈ 141 µM); against Proteus vulgaris, 128 µg/mL (≈ 281 µM); in the series on Klebsiella pneumoniae, 128 µg/mL (≈ 281 µM). The MIC against Micrococcus luteus came to 128 µg/mL (≈ 281 µM); with Aspergillus niger, 128 µg/mL (≈ 281 µM); in the series with Candida albicans it was 128 µg/mL (≈ 281 µM); in the series with Penicillium chrysogenum, 128 µg/mL (≈ 281 µM); in the series with Bacillus pumilus it was 64 µg/mL (≈ 141 µM); with Escherichia coli, 64 µg/mL (≈ 141 µM). Moreover, the LC50 at 24 h in [1] came to 12.8 µg/mL (≈ 28.1 µM).
Regarding `Cc1ccc(S(=O)(=O)NC(=O)Nc2ccccc2C(=O)/C=C/c2ccc(Cl)cc2)cc1`, the MIC in the series with Aspergillus oryzae was 64 µg/mL (≈ 141 µM); against Pseudomonas aeruginosa it was 32 µg/mL (≈ 70.3 µM); with Staphylococcus aureus it was 32 µg/mL (≈ 70.3 µM); in the series on Bacillus subtilis it was 32 µg/mL (≈ 70.3 µM); against Proteus vulgaris, 64 µg/mL (≈ 141 µM); in the series on Klebsiella pneumoniae it was 64 µg/mL (≈ 141 µM). The MIC is 64 µg/mL (≈ 141 µM) with Micrococcus luteus; 64 µg/mL (≈ 141 µM) in the series on Aspergillus niger; 64 µg/mL (≈ 141 µM) with Candida albicans; 64 µg/mL (≈ 141 µM) against Penicillium chrysogenum; 32 µg/mL (≈ 70.3 µM) against Bacillus pumilus; 32 µg/mL (≈ 70.3 µM) against Escherichia coli. Also, the LC50 at 24 h in series [1] is 6.92 µg/mL (≈ 15.2 µM).
In the case of `Cc1ccc(S(=O)(=O)NC(=O)Nc2ccccc2C(=O)/C=C/c2ccc(Cl)cc2Cl)cc1`, the MIC turned out to be 64 µg/mL (≈ 131 µM) in the series on Aspergillus oryzae; 16 µg/mL (≈ 32.7 µM) with Pseudomonas aeruginosa; 32 µg/mL (≈ 65.4 µM) against Staphylococcus aureus; 16 µg/mL (≈ 32.7 µM) in the series with Bacillus subtilis; 64 µg/mL (≈ 131 µM) against Proteus vulgaris; 64 µg/mL (≈ 131 µM) against Klebsiella pneumoniae. The minimal inhibitory concentration (MIC) is 64 µg/mL (≈ 131 µM) in the series on Micrococcus luteus; 64 µg/mL (≈ 131 µM) with Aspergillus niger; 64 µg/mL (≈ 131 µM) with Candida albicans; 64 µg/mL (≈ 131 µM) in the series with Penicillium chrysogenum; 32 µg/mL (≈ 65.4 µM) with Bacillus pumilus; 32 µg/mL (≈ 65.4 µM) against Escherichia coli. Moreover, in series [1], the LC50 at 24 h was found to be 8.34 µg/mL (≈ 17 µM).
